From ChEMBL document CHEMBL1148170, “Antiplatelet effects and vasorelaxing action of some constituents of Formosan plants” (1993)

What was measured:
Platelet [1] = experiment: Inhibition of platelet activity factor-induced platelet aggregation in rabbit platelet-rich plasma at 100 ug/mL after 3 mins by turbidimetric method; type: functional, Oryctolagus cuniculus; set-up: scale not given: the % may be the effect or the level left
Summary of the method: (§1)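 Preincubated with test agent or 0.5% DMSO (final, control) at 37° for 3 min, then ADP (20 μM), arachidonic acid (100 μM), collagen (10 μg/ml) or PAF (2 ng/ml) added. Stirred at 1200 rpm, turbidimetric aggregometry. Percent aggregation as mean ± SEM.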

Platelet [2] = experiment: Inhibition of collagen-induced platelet aggregation in rabbit platelet-rich plasma at 100 ug/mL after 3 mins by turbidimetric method; type: functional, Oryctolagus cuniculus; set-up: scale not given: the % may be the effect or the level left; summary of the method: as §1
Platelet [3] = experiment: Inhibition of arachidonic acid-induced platelet aggregation in rabbit platelet-rich plasma at 100 ug/mL after 3 mins by turbidimetric method; type: functional, Oryctolagus cuniculus; set-up: scale not given: the % may be the effect or the level left; summary of the method: as §1
Aorta [4] = experiment: Inhibition of norepinephrine-induced Wistar rat thoracic aorta tonic contraction at 100 ug/mL after 15 mins; type: functional
Summary of the method: (§2)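 Wistar rat thoracic aorta rings, about 5 mm, in Krebs solution at 37° gassed with 95% O2/5% CO2, under 1 g tension, equilibrated 90 min. Preincubated 15 min with compound or 0.1% DMSO (control), then stimulated with high K+ (80 mM) plus Ca2+ (1.9 mM) or norepinephrine 3 μM (phasic and tonic phases). Expressed as % of control contraction, mean ± SE, n = 3.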

Aorta [5] = experiment: Inhibition of K(+)/Ca(2+)-induced Wistar rat thoracic aorta contraction at 100 ug/mL after 15 mins; type: functional; summary of the method: as §2
Aorta [6] = experiment: Inhibition of norepinephrine-induced Wistar rat thoracic aorta phasic contraction at 100 ug/mL after 15 mins; type: functional; summary of the method: as §2
Platelet [7] = experiment: Inhibition of platelet activity factor-induced platelet aggregation in rabbit platelet-rich plasma at 50 ug/mL after 3 mins by turbidimetric method; type: functional, Oryctolagus cuniculus; set-up: scale not given: the % may be the effect or the level left
Summary of the method: as §1, with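 “Washed rabbit platelets from EDTA-anticoagulated platelet-rich plasma, 4.5 × 10^8/ml in Tyrode's solution with 0.35% BSA. Preincubated” for “Preincubated”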

Platelet [8] = experiment: Inhibition of ADP-induced platelet aggregation in rabbit platelet-rich plasma at 50 ug/mL after 3 mins by turbidimetric method; type: functional, Oryctolagus cuniculus; set-up: scale not given: the % may be the effect or the level left
Summary of the method: as §1, with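 “Washed rabbit platelets from EDTA-anticoagulated platelet-rich plasma, 4.5 × 10^8/ml in Tyrode's solution with 0.35% BSA. Preincubated” for “Preincubated”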

Platelet [9] = experiment: Inhibition of arachidonic acid-induced platelet aggregation in rabbit platelet-rich plasma at 50 ug/mL after 3 mins by turbidimetric method; type: functional, Oryctolagus cuniculus; set-up: scale not given: the % may be the effect or the level left
Summary of the method: (§3)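 Washed rabbit platelets from EDTA-anticoagulated platelet-rich plasma, 4.5 × 10^8/ml in Tyrode's solution with 0.35% BSA. Preincubated with compound or 0.5% DMSO (final) at 37° for 3 min, stirred at 1200 rpm. Arachidonic acid (100 µM) or collagen (10 µg/ml) then added. Turbidimetric read-out on a Lumi-aggregometer gives % aggregation as mean ± SEM.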

Platelet [10] = experiment: Inhibition of collagen-induced platelet aggregation in rabbit platelet-rich plasma at 50 ug/mL after 3 mins by turbidimetric method; type: functional, Oryctolagus cuniculus; set-up: scale not given: the % may be the effect or the level left; summary of the method: as §3
Platelet [11] = experiment: Inhibition of ADP-induced platelet aggregation in rabbit platelet-rich plasma at 100 ug/mL after 3 mins by turbidimetric method; type: functional, Oryctolagus cuniculus; set-up: scale not given: the % may be the effect or the level left
Summary of the method: as §1, with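 “Washed rabbit platelets from EDTA-anticoagulated platelet-rich plasma, 4.5 × 10^8/ml in Tyrode's solution with 0.35% BSA. Preincubated” for “Preincubated”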

Platelet [12] = experiment: Inhibition of arachidonic acid-induced platelet aggregation in rabbit platelet-rich plasma at 25 ug/mL after 3 mins by turbidimetric method; type: functional, Oryctolagus cuniculus; set-up: scale not given: the % may be the effect or the level left
Summary of the method: as §1, with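 “Washed rabbit platelets from EDTA-anticoagulated platelet-rich plasma, 4.5 × 10^8/ml in Tyrode's solution with 0.35% BSA. Preincubated” for “Preincubated”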

Platelet [13] = experiment: Inhibition of platelet activity factor-induced platelet aggregation in rabbit platelet-rich plasma at 25 ug/mL after 3 mins by turbidimetric method; type: functional, Oryctolagus cuniculus; set-up: scale not given: the % may be the effect or the level left
Summary of the method: as §1, with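 “Washed rabbit platelets from EDTA-anticoagulated platelet-rich plasma, 4.5 × 10^8/ml in Tyrode's solution with 0.35% BSA. Preincubated” for “Preincubated”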

Platelet [14] = experiment: Inhibition of ADP-induced platelet aggregation in rabbit platelet-rich plasma at 25 ug/mL after 3 mins by turbidimetric method; type: functional, Oryctolagus cuniculus; set-up: scale not given: the % may be the effect or the level left
Summary of the method: as §1, with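 “Washed rabbit platelets from EDTA-anticoagulated platelet-rich plasma, 4.5 × 10^8/ml in Tyrode's solution with 0.35% BSA. Preincubated” for “Preincubated”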

Platelet [15] = experiment: Inhibition of collagen-induced platelet aggregation in rabbit platelet-rich plasma at 25 ug/mL after 3 mins by turbidimetric method; type: functional, Oryctolagus cuniculus; set-up: scale not given: the % may be the effect or the level left
Summary of the method: as §1, with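 “Washed rabbit platelets from EDTA-anticoagulated platelet-rich plasma, 4.5 × 10^8/ml in Tyrode's solution with 0.35% BSA. Preincubated” for “Preincubated”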

Aorta [16] = experiment: Inhibition of norepinephrine-induced Wistar rat thoracic aorta tonic contraction at 10 ug/mL after 15 mins; type: functional; set-up: scale not given: the % may be the effect or the level left
Summary of the method: (§4)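 Thoracic aorta rings (~5 mm) from Wistar rats of either sex (250–300 g) held in Krebs solution at 37° under 95% O2/5% CO2. Equilibrated 90 min at 1 g tension, then preincubated 15 min with compound or 0.1% DMSO. Contraction by norepinephrine (3 µM), phasic and tonic components, expressed as % of control contraction, mean ± SE, n = 3.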

Aorta [17] = experiment: Inhibition of norepinephrine-induced Wistar rat thoracic aorta phasic contraction at 20 ug/mL after 15 mins; type: functional; set-up: scale not given: the % may be the effect or the level left; summary of the method: as §4
Aorta [18] = experiment: Inhibition of norepinephrine-induced Wistar rat thoracic aorta phasic contraction at 50 ug/mL after 15 mins; type: functional; set-up: scale not given: the % may be the effect or the level left; summary of the method: as §4
Aorta [19] = experiment: Inhibition of norepinephrine-induced Wistar rat thoracic aorta phasic contraction at 10 ug/mL after 15 mins; type: functional; set-up: scale not given: the % may be the effect or the level left; summary of the method: as §4
Aorta [20] = experiment: Inhibition of norepinephrine-induced Wistar rat thoracic aorta tonic contraction at 50 ug/mL after 15 mins; type: functional; set-up: scale not given: the % may be the effect or the level left; summary of the method: as §4
Aorta [21] = experiment: Inhibition of norepinephrine-induced Wistar rat thoracic aorta tonic contraction at 20 ug/mL after 15 mins; type: functional; set-up: scale not given: the % may be the effect or the level left; summary of the method: as §4
Platelet [22] = experiment: Inhibition of collagen-induced platelet aggregation in rabbit platelet-rich plasma after 3 mins by turbidimetric method; type: functional; conditions: Oryctolagus cuniculus

Structure (SMILES)	Activity (Platelet [1]) [%]	Activity (Platelet [2]) [%]	Activity (Platelet [3]) [%]	Activity (Platelet [11]) [%]	further results
CC(=O)Oc1cc(OC(C)=O)c2c(=O)c(OC(C)=O)c(-c3ccc(OC(C)=O)c(OC(C)=O)c3)oc2c1	89.2	17.4	2.4	–	–
O=c1c(O[C@@H]2O[C@H](CO[C@@H]3OC[C@H](O)[C@H](O)[C@H]3O)[C@H](O)[C@H](O)[C@H]2O)c(-c2ccc(O)c(O)c2)oc2cc(O)cc(O)c12	–	–	–	–	Contraction (% of control) (Aorta [4]): 108.4%; Contraction as % of control (Aorta [5]): 100%; Contraction as % of control (Aorta [6]): 100%
CC(=O)Oc1cc(OC(C)=O)c2c(=O)c(O[C@@H]3O[C@H](CO[C@@H]4OC[C@H](OC(C)=O)[C@H](OC(C)=O)[C@H]4OC(C)=O)[C@H](OC(C)=O)[C@H](OC(C)=O)[C@H]3OC(C)=O)c(-c3ccc(OC(C)=O)c(OC(C)=O)c3)oc2c1	87.7	38.5	78.3	–	–
COc1cc(OC(C)=O)c2c(=O)c(O[C@@H]3O[C@H](CO[C@@H]4O[C@@H](C)[C@H](O[C@@H]5O[C@@H](C)[C@H](OC(C)=O)[C@@H](OC(C)=O)[C@H]5OC(C)=O)[C@@H](OC(C)=O)[C@H]4OC(C)=O)[C@H](OC(C)=O)[C@H](OC(C)=O)[C@H]3OC(C)=O)c(-c3ccc(OC(C)=O)c(OC)c3)oc2c1	90.8	87.8	88.8	–	–
Cc1cc(O)c2c(c1)C(=O)c1cccc(O)c1C2=O [CHRYSOPHANOL]	–	–	–	–	Activity (Platelet [7]): 88.3%; Activity (Platelet [8]): 82.6%; Activity (Platelet [9]): 90.6%; Activity (Platelet [10]): 85.4%
CC(=O)Oc1cc(OC(C)=O)c2c(c1)C(=O)c1cc(C)cc(OC(C)=O)c1C2=O [EMODIN TRIACETATE]	84.5	89.6	82.5	72.2	–
Cc1cc(O)c2c(c1)C(=O)c1cc(O)cc(O)c1C2=O [EMODIN]	76.4	75.7	33.6	65.1	Activity (Platelet [9]): 64.5%; Activity (Platelet [12]): 90.2%; Activity (Platelet [10]): 83.3%
O=c1c(O[C@@H]2O[C@H](CO)[C@H](O)[C@H](O)[C@H]2O)c(-c2ccc(O)c(O)c2)oc2cc(O)cc(O)c12 [HYPEROSIDE]	93.8	87.3	92.2	71.4	Contraction (% of control) (Aorta [4]): 98.8%; Contraction as % of control (Aorta [5]): 120.9%; Contraction as % of control (Aorta [6]): 100%
COc1ccc2c(c1)c(CC(=O)O)c(C)n2C(=O)c1ccc(Cl)cc1 [INDOMETHACIN]	89.4	72.3	0	69.5	–
COc1cc(OC(C)=O)c2c(c1)C(=O)c1cc(C)cc(OC(C)=O)c1C2=O [PHYSCION DIACETATE]	–	–	–	–	Activity (Platelet [13]): 93.9%; Activity (Platelet [14]): 76.5%; Activity (Platelet [12]): 90.3%; Activity (Platelet [15]): 89.4%
COc1cc(O)c2c(c1)C(=O)c1cc(C)cc(O)c1C2=O [PHYSCION]	–	–	–	–	Activity (Platelet [13]): 80.7%; Activity (Platelet [14]): 78.9%; Activity (Platelet [12]): 89.6%; Activity (Platelet [15]): 86.8%
O=c1c(O)c(-c2ccc(O)c(O)c2)oc2cc(O)cc(O)c12 [QUERCETIN]	–	–	–	–	Contraction (% of control) (Aorta [4]): 0%; Activity (Aorta [16]): 101.9%; Activity (Aorta [17]): 44.9%; Activity (Aorta [18]): 15%; Contraction as % of control (Aorta [5]): 13.9%; Activity (Aorta [19]): 105%; Contraction as % of control (Aorta [6]): 27%; Activity (Aorta [20]): 0%; Activity (Aorta [21]): 29.1%
COc1cc(OC(C)=O)c2c(=O)c(OC(C)=O)c(-c3ccc(OC(C)=O)c(OC)c3)oc2c1 [RHAMNAZIN TRIACETATE]	84.5	14.3	10	–	Activity (Platelet [22]): Dose-dependent effect
COc1cc(OC(C)=O)c2c(=O)c(OC(C)=O)c(-c3ccc(OC(C)=O)c(OC(C)=O)c3)oc2c1 [RHAMNETIN TETRAACETATE]	0	0	2.6	–	Activity (Platelet [22]): Dose-dependent effect
CC(=O)Oc1cc(OC(C)=O)c2c(=O)c(OC(C)=O)c(-c3ccc(O[C@@H]4O[C@H](CO[C@@H]5O[C@@H](C)[C@H](OC(C)=O)[C@@H](OC(C)=O)[C@H]5O[C@@H]5O[C@@H](C)[C@H](OC(C)=O)[C@@H](OC(C)=O)[C@H]5OC(C)=O)[C@H](OC(C)=O)[C@H](OC(C)=O)[C@H]4OC(C)=O)cc3)oc2c1 [RHAMNUSTRIOSIDE UNDECAAACETATE]	89.9	86.5	88.5	–	–
CC(=O)Oc1cc(OC(C)=O)c2c(=O)c(O[C@@H]3O[C@H](CO[C@@H]4O[C@@H](C)[C@H](OC(C)=O)[C@@H](OC(C)=O)[C@H]4OC(C)=O)[C@@H](OC(C)=O)[C@H](OC(C)=O)[C@H]3OC(C)=O)c(-c3ccc(OC(C)=O)c(OC(C)=O)c3)oc2c1 [RUTIN DECAACETATE]	88.7	27.3	25.9	72.4	–
C[C@@H]1O[C@@H](OC[C@H]2O[C@@H](Oc3c(-c4ccc(O)c(O)c4)oc4cc(O)cc(O)c4c3=O)[C@H](O)[C@@H](O)[C@@H]2O)[C@H](O)[C@H](O)[C@H]1O [RUTIN]	91.1	87	93.5	75	Contraction (% of control) (Aorta [4]): 120.6%; Contraction as % of control (Aorta [5]): 112.9%; Contraction as % of control (Aorta [6]): 103.8%
